Published values of several laboratories.
Compare with care: the assays were run in different laboratories.
Observed: enzyme activity
Action: inhibitor
CHEK2: Serine/threonine-protein kinase Chk2 (CHEK2, Homo sapiens, UniProt O96017)
CHEK2 R145W: Serine/threonine-protein kinase Chk2 (CHEK2, Homo sapiens, UniProt O96017, R145W)

| Compound | target | method | concentration | remaining activity |
| --- | --- | --- | --- | --- |
| CCN(CC)c1ccc(C2=NNC(=O)CC2C)cc1[N+](=O)[O-] (stereo not drawn) | CHEK2 | – | 10 µM | 101% |
| CC(C)(C)c1nc2c(s1)c1nc(N)ncc1c1ccc(NS(=O)(=O)c3c(F)cccc3F)c(F)c12 | CHEK2 | radiometric | 1 µM | 72% |
| O=C(Nc1cnn(-c2csc(C(=O)NC3COC3)c2)c1)Nc1c(F)cccc1Cl | CHEK2 | – | 5 µM | 91.5% |
| Cc1ccc(NC(=O)c2ccc(C)c(C(F)(F)F)c2)cc1C#Cc1nn(C2CCC(O)CC2)c2ncnc(N)c12 (stereo not drawn) | CHEK2 R145W | – | 10 µM | 102% |
| CCCOc1ccc(OC)c(F)c1C(=O)c1ccc(C(=O)N[C@@H]2CNC[C@H]2NC(=O)c2ccc3[nH]ncc3c2)cc1 | CHEK2 | – | 10 µM | 13% |
| FC(F)c1nc2ccccc2n1-c1nc(N2CCOCC2)nc(N2CCOCC2)n1 | CHEK2 | – | 10 µM | 88% |
| Nc1nc(NC2CCCCC2)sc1C(=O)c1ccccc1 | CHEK2 | – | 10 µM | 61% |
| Cc1cnc(NC2CCOCC2)nc1-n1cnc(C(=O)NC(CN)c2cc(F)cc(Cl)c2)c1 (stereo not drawn) | CHEK2 R145W | radiometric | 1 µM | 79% |
| COc1cc(Nc2cnc(C#N)c(O[C@H](C)CN(C)C)n2)ncc1-c1cnn(C)c1 | CHEK2 | radiometric | 1 µM | 81% |
| O=C(Nc1cnn(-c2csc(C(=O)NC3COC3)c2)c1)Nc1ccccc1Cl | CHEK2 | – | 5 µM | 97.8% |
| Oc1cccc(-c2nc(N3CCOCC3)c3oc4ncccc4c3n2)c1 | CHEK2 | – | 10 µM | 85% |
| Nc1nc(Nc2ccccc2)sc1C(=O)c1c(F)cccc1F | CHEK2 | – | 10 µM | 30% |
